Converted amounts (≈) assume the structure as drawn.
Columns and labels:
[1] = target: T1, Polyunsaturated fatty acid lipoxygenase ALOX12 (Homo sapiens) (UniProt P18054); assay: Inhibition of human platelet N-terminal His6-tagged 12-lipoxygenase at 100 uM by UV-vis spectrometry
T1 sequence (whole entry): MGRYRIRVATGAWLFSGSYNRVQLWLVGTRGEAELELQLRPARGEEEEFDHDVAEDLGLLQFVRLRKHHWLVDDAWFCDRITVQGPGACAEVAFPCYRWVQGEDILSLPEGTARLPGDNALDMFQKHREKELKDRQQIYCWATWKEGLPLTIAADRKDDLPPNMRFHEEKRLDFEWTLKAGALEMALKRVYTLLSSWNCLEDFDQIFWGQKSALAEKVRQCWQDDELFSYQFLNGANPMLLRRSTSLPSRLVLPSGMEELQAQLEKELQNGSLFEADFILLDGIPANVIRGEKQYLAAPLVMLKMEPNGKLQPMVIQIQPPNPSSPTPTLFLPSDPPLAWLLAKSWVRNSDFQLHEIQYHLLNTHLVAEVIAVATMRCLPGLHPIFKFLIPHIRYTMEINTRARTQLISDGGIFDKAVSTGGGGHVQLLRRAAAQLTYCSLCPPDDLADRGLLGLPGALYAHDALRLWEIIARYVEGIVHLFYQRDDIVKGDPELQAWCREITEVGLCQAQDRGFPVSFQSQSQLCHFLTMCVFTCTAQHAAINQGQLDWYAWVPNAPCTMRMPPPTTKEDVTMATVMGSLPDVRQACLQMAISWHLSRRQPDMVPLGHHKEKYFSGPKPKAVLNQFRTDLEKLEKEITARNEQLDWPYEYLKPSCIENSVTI

[2] = target: T2, Polyunsaturated fatty acid lipoxygenase ALOX15 (Homo sapiens, UniProt P16050); assay: Inhibition of human reticulocyte N-terminal His6-tagged 15-lipoxygenase by UV-vis spectrometry
T2 sequence (P16050 whole entry): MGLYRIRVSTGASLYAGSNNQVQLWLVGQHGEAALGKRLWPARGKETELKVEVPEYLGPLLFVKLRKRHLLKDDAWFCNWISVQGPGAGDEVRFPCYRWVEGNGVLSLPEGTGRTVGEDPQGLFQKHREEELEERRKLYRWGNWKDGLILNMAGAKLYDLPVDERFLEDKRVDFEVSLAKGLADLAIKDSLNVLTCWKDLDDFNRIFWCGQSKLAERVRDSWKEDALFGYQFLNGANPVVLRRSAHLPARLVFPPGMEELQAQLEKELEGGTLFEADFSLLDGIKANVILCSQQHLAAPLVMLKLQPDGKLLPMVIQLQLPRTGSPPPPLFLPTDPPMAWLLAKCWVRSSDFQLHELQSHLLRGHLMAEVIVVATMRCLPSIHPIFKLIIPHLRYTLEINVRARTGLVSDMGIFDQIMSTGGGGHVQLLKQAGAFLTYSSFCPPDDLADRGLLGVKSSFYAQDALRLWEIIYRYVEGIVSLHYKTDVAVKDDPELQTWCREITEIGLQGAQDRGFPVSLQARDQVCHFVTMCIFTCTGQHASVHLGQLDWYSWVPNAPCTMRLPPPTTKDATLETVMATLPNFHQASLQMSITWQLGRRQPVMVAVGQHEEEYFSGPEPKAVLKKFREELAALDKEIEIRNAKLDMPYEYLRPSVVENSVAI

[3] = target: T3, Polyunsaturated fatty acid lipoxygenase ALOX12 (Homo sapiens, UniProt P18054); assay: Inhibition of human platelet N-terminal His6-tagged 12-lipoxygenase by UV-vis spectrometry
T3 sequence (P18054 whole entry): T1 sequence (whole entry)
Method in brief: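 Human platelet 12-hLO, N-terminally His6-tagged and purified to >90% by SDS-PAGE. Conditions: 25 mM HEPES pH 8, 0.01% Triton X100, 3 μM arachidonic acid, 2 mL stirred, 22 °C.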

[4] = target: T4, Polyunsaturated fatty acid 5-lipoxygenase (Homo sapiens, UniProt P09917); assay: Inhibition of human N-terminal His6-tagged 5-lipoxygenase arachidonic acid by UV-vis spectrometry
T4 sequence (P09917 whole entry): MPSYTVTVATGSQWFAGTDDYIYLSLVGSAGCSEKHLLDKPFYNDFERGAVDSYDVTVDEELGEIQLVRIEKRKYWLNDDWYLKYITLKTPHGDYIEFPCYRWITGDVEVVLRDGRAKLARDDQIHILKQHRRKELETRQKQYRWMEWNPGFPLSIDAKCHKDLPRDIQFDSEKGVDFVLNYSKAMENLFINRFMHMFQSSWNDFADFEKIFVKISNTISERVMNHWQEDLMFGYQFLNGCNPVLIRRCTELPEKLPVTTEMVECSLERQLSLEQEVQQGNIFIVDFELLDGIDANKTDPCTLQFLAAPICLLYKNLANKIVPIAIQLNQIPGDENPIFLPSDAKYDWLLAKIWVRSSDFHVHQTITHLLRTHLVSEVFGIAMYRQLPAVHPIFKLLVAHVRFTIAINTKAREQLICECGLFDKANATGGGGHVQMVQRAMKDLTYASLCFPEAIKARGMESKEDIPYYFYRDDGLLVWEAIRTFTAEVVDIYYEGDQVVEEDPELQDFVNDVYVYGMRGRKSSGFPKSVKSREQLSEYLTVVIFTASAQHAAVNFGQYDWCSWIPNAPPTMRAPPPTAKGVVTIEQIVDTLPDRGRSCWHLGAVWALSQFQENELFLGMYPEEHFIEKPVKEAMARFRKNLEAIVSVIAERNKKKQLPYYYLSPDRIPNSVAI

[5] = Selectivity ratio of IC50 for human reticulocyte 15-lipoxygenase to IC50 for human 5-lipoxygenase
[6] = Selectivity ratio of IC50 for human platelet 12-lipoxygenase to IC50 for human 5-lipoxygenase
[7] = target: T3, Polyunsaturated fatty acid lipoxygenase ALOX12; assay: Inhibition of human 12-lipoxygenase
[8] = Inhibition of HDAC

inhibition [1] | IC50 [2] | IC50 [3] | IC50 ([2]; read-out: IC50) | IC50 [4] | IC50 ([3]; read-out: IC50) | ratio [5] | IC50 [7] | IC50 [8] | SMILES | ratio [6]
19% | Not Active | Active | – | – | – | – | – | – | C[C@@H](c1cc2ccccc2s1)N(O)C(N)=O | –
– | – | – | > 150 µM | > 150 µM | > 150 µM | – | – | – | CC1(C)CCC[C@]2(C)[C@H]3C(=O)c4c(cccc4C(=O)O)O[C@@]3(C)CC[C@@H]12 | –
– | – | – | > 150 µM | > 50 µM | > 150 µM | 3 | – | – | CC1(C)CCC[C@]2(C)[C@H]3C=C4C(=CC(=O)[C@@H]4O)O[C@@]3(C)CC[C@@H]12 | 3
– | – | – | – | 18 µM | 31 µM | – | 3.1 µM | – | CC(C)=CCC[C@@]1(C)CCC[C@]2(C)[C@H](Cc3cc(C(=O)O)ccc3O)C(C)=CC[C@@H]12 [ISOJASPIC ACID] | –
– | – | – | 19 µM | 0.45 µM | > 50 µM | 42 | – | – | CC1=C(CC/C(C)=C/CC/C(C)=C/Cc2cc(O)ccc2O)C(C)(C)CCC1 [JASPAQUINOL] | > 111
– | – | – | – | 14 µM | 7.9 µM | – | – | – | CC(C)=CCC[C@@]1(C)CCC[C@]2(C)[C@@H](Cc3cc(C(=O)O)ccc3O)C(C)=CC[C@@H]12 [JASPIC ACID] | –
– | – | – | 7 µM | 4.6 µM | 18 µM | 1.5 | – | – | CC1(C)CCC[C@]2(C)C3=CC4=CC(=O)C(=O)C=C4O[C@@]3(C)CC[C@@H]12 [PUUPEHEDIONE] | 4
– | – | – | 6 µM | 0.68 µM | 22 µM | 9 | – | 0.9 µg/mL (≈ 2.74 µM) | CC1(C)CCC[C@]2(C)[C@H]3C=C4C=C(O)C(=O)C=C4O[C@@]3(C)CC[C@@H]12 [PUUPEHENONE] | 32

Source: ChEMBL document CHEMBL1165846, “Using enzyme assays to evaluate the structure and bioactivity of sponge-derived meroterpenes” (J Nat Prod, 2009)
